This is a sample that favours compounds with a hit; in the whole collection about 12% have one here.
Wee1 degr inh – inhibitors of human Wee1 degradation; HeLa Luc-Wee1K328M stability, luciferase luminescence; 100% = proteasome inhibitor MG132 effect; 220,000 tested, 1.2% active; reporter increase, % at 5 µM; AID 1321; P30291;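 active means activation above the mean of all tested compounds plus 3 SD, set per screening run, cut at about 8.8% in these data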;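 further: cells exposed to compound for 20 h before luminescence read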
Arbovirus inh – antivirals against arbovirus infection | 200,000 tested, 0.37% active | arbovirus infection cell-based antiviral screen | AID 1251 | inhibition, % at 10 µM; in the data active means inhibition above about 30%
Rad51 HR inh – Rad51 (human) homologous recombination inhibition; hRad51 DNA strand exchange, fluorescence dequenching; inhibition, % at 10 µM; 200,000 tested, 0.085% active;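 active means inhibition above 40% at the single screening dose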
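Test system – preformed human Rad51 ssDNA filaments · Reagent – Donor/quencher-labelled 47-bp dsDNA substrate · Incubation – 37 °C 15-min filament assembly, 30-min compound preincubation, 15-min exchange · Signal – FRET fluorescence dequenching, excitation 485 nm, emission 520 nm · Read-out – percent inhibition from fluorescence, normalised to plate control and blank means · Benchmarks – plate control and blank wells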
PKD1 inh – PKD1 (human) kinase inhibition | Q15139 | PKD1 kinase fluorescence polarization assay | inhibition, % (concentration not given with the values) | 200,000 tested, 0.056% active | AID 797
Target sequence (Q15139 whole entry, looked up): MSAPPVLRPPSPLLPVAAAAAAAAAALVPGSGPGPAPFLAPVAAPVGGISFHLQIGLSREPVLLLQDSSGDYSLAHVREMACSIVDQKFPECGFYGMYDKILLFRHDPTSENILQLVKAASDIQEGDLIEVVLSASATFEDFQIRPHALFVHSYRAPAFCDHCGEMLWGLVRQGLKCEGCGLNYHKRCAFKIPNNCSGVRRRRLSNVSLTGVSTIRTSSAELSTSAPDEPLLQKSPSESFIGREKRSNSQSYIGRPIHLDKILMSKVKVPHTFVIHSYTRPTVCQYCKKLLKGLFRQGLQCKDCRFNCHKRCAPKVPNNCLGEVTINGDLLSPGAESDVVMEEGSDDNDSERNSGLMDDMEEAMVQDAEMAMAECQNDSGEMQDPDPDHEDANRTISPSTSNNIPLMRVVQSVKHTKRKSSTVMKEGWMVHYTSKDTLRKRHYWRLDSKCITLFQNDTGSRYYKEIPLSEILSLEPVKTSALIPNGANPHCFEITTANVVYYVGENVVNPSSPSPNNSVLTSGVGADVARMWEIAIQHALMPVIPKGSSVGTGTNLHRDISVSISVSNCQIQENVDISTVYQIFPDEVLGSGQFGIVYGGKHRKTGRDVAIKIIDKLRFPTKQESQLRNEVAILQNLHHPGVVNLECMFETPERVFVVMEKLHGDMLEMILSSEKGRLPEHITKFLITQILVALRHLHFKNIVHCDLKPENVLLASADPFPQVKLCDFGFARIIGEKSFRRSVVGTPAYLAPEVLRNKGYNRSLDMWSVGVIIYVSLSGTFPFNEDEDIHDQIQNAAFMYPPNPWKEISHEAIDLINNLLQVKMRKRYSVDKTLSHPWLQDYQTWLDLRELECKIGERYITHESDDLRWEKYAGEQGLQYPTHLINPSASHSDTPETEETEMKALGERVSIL
CHOP inhibitor – CHOP inhibition in unfolded protein response; inhibition, % at 10 µM; 220,000 tested, 3.8% active; CHO-K1 CHOP-promoter luciferase, tunicamycin-induced, 15-18 h;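 active means compounds that reduced the stress-induced luciferase reporter signal by more than about 70% of percent inhibition, limit read from the data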
L major viab – reduces viability of Leishmania major promastigotes. resazurin fluorescence viability. 200,000 tested, 9% active. AID 1063. inhibition, % at 10 µM;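 further: promastigotes grown with compound for 44 hours at 28 °C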
L major 1uM – blocks Leishmania major promastigote growth at 1 uM, repeat screen | shares compounds with L major viab | L. major promastigote growth, resazurin fluorescence, 48 h | 1,100 tested, 13% active | inhibition, % at 1 µM;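 active means inhibition above about 50% in both repeat tests, limit read from the data; inconclusive means one repeat under the set limit, the other over it; inactive means both repeats under the set limit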
Numbers stand for hits; . = inactive; ? = inconclusive; / = no result shown; ! = a repeat was not active. Unless noted, no stated cut-off is given here; in the data, active means inhibition above about 50%; inactive means the rest.

SMILES | Wee1 degr inh | Arbovirus inh | Rad51 HR inh | PKD1 inh | CHOP inhibitor | L major viab | L major 1uM
COc1ccc(CC(=O)OC(C)CN2CCCC2)cc1 (stereo unspecified) | . | . | . | . | . | 99.5 | .
CCCCCCCSc1nsc(N)n1 | . | . | . | . | . | 69 | .
Cc1cccc(N(C(=O)Nc2ccc(Cl)cc2)C2=NCC(C)S2)n1 (stereo unspecified) | . | . | / | . | . | . | /
Cc1ccc(/C=C/C(=O)NC2CCCCCCC2)o1 | . | . | . | . | . | . | /
O=C(NCCCN1CCCC1=O)c1ccc(Cl)c(Cl)c1 | . | . | . | . | . | . | /
O=C(c1ccccc1)c1c2c(cc3sc4ccccc4[n+]13)-c1cccc3cccc-2c13 | . | . | . | . | 82.4 | 100.4 | 100.0
COc1ccc(C)cc1NC(=O)C(Sc1nnnn1C)c1ccccc1 (stereo unspecified) | . | . | . | . | . | . | /
COc1ccc2nc(Nc3nc(CSc4nnnn4-c4ccccc4)cc(=O)[nH]3)nc(C)c2c1 | . | . | . | . | . | . | /
CCn1c(=N)n(CC(O)c2ccco2)c2ccccc21 (stereo unspecified) | . | . | . | . | . | . | /
Cc1ccc(-n2nc(-c3cccs3)cc2C(=O)NCC2CCCO2)c(C)c1 (stereo unspecified) | . | . | . | . | . | 92 | .
C=C1CC(C(=O)N/N=C/c2ccccc2)C1 | . | . | . | . | . | . | /
COc1ccc(CN2CCC(CNC(=O)NC3CCCCC3)CC2)cc1 | . | . | . | . | . | 90 | .
CCOC(=O)c1c(-c2ccc(F)cc2)csc1NC(=O)CCN1CCOCC1 | . | . | . | . | . | 93.5 | 77.4
CC(=O)c1c(N2CCN(c3cccc(Cl)c3)CC2)nc(=S)n(-c2ccccc2)c1C | . | . | . | . | . | 91.0 | .
CCCc1n[nH]c2c1/C(=N/O)CC(c1ccccc1)C2 (stereo unspecified) | . | . | . | . | . | 80.9 | 59.1
OCCC1CN(Cc2cccc(C(F)(F)F)c2)CCN1Cc1ccccc1 (stereo unspecified) | . | . | / | . | . | 80 | ?
O=C(NCCCl)C1Cc2c(ccc3ccccc23)O1 (stereo unspecified) | . | . | . | . | . | . | /
Cc1cc(NC(=NC2CC2)c2ccccc2F)n(-c2ccccc2)n1 | . | . | . | . | . | . | /
CCOC(=O)c1cccc(-n2c(C)cc(C=O)c2C)c1 | . | . | . | . | . | . | /
Cc1[nH]c2ccccc2c1CCN(Cc1cccs1)C(=S)Nc1ccccc1 | . | . | . | . | . | . | /
Cc1sc(N)c(C#N)c1C | . | . | . | . | . | 51.4 | .
O=S1(=O)N=C(Nc2ccc(O)c(CN3CCCCC3)c2)c2ccccc21 | . | . | . | . | . | 55.4 | .
CCOC(=O)c1nnn(-c2nonc2-n2cccc2)c1CCl | . | . | . | . | . | 100 | 57
CC(C)Cc1nc2ccccc2n1CCc1ccccc1 | . | . | / | . | . | 55.7 | .
COc1ccc(-[n+]2c(C)cc(/C=C3\Sc4ccccc4N3C)cc2C)cc1 | . | . | . | . | 92.0 | 100.6 | 101.2
SMILES | Wee1 degr inh | Arbovirus inh | Rad51 HR inh | PKD1 inh | CHOP inhibitor | L major viab | L major 1uM
CCN(CC)S(=O)(=O)c1ccc(NC(=O)Nc2cccc(C(F)(F)F)c2)cc1 | . | . | . | . | . | . | /
CC(CCc1ccccc1)NC(=O)C(=O)Nc1ccccc1 (stereo unspecified) | . | . | / | . | . | . | /
O=C(CSc1nc2ccccc2[nH]1)N1CCN(c2ccc(F)cc2)CC1 | . | . | . | . | . | 58 | .
C(=C/c1nccc2c1[nH]c1ccccc12)/c1ccc2c(c1)OCO2 | . | . | . | . | . | 95.9 | .
O=C(Nc1cccn(Cc2ccccc2)c1=O)NC1CCCCC1 | . | . | . | . | . | 78 | .
CC(C)CC1C2C(=O)N(c3ccccc3)C(=O)C2ON1c1ccccc1 (stereo unspecified) | . | / | . | / | . | / | /
CCC(=O)N1CCN(c2nc(-c3ccc(Cl)cc3)cs2)CC1 | . | . | . | . | . | . | /
Cc1nn(-c2cccc(C(F)(F)F)c2)c(Cl)c1/C=N/Nc1cccc(C(=O)O)c1 | . | . | . | . | . | 90 | .
O=C(COc1ccccc1)N1CCN=C1SCc1ccc(F)cc1 | . | / | . | / | . | / | /
CCCOP(=O)(OCCC)c1c([N+](=O)[O-])cc(C(F)(F)F)cc1[N+](=O)[O-] | . | . | . | . | . | 54 | .
CC(C)CCOc1ccc(C2CC(=O)N(C)C2=O)cc1 (stereo unspecified) | . | . | . | . | . | . | /
COc1cc(-c2c(C#N)c(N)nc(SCc3ccncc3)c2C#N)cc(OC)c1OC | . | . | . | . | . | 98 | 61
COc1ccc(N/C(C)=C/C(=S)Nc2ccccc2)cc1 | . | . | . | . | . | . | /
N#Cc1c(NC(=O)C2CC(c3c(F)cccc3Cl)=NO2)sc2c1CCC2 (stereo unspecified) | . | . | . | . | . | 64 | .
COc1cc2c3nnc(-c4ccc(F)cc4)c-3cn(Cc3ccc(F)cc3)c2cc1OC | . | . | . | . | . | 96.7 | .
COc1ccc(NC(=O)/C(C#N)=C/c2ccc(Sc3nncn3C)c([N+](=O)[O-])c2)cc1 | . | . | / | . | . | . | /
CC1CC(C)(C)NC(=S)N1CCC(=O)NCCc1ccc(Cl)cc1 (stereo unspecified) | . | . | . | . | . | . | /
CC12CC3(C)CC(C)(C1)CC(C(=O)NC(=S)N1CCCC1)(C2)C3 | . | . | . | . | . | . | /
CN(c1ncc(C(F)(F)F)cc1Cl)n1cc(C(N)=O)c2ccccc2c1=O | . | . | . | . | . | . | /
Cc1nc2c(-c3ccc(Cl)cc3)c(C)[nH]n2c(=O)c1Cc1ccccc1 | . | . | / | . | . | 99.5 | .
Cn1cccc1Cc1nnc(SCC(=O)Nc2ccc(F)cc2)n1CCc1ccccc1 | . | . | . | . | . | 56 | .
O=C(c1cn(-c2ccccc2)nc1-c1ccc(Br)cc1)N1CCOCC1 | . | . | / | . | . | . | /
CCOC(=O)c1nnn(-c2nc(N(C)C)nc(N(C)C)n2)c1C | . | . | . | . | . | . | /
CCOC(=O)c1c(C)[nH]c(N=Nc2ccccc2C)c1C | . | . | . | . | . | 72.0 | .
N/C(=N\c1nc2ccccc2o1)NC(=O)c1ccccc1Br | . | / | . | / | . | / | /
CCN(CC)c1ccc(C=NCCc2ccc(S(N)(=O)=O)cc2)cc1 | . | . | . | . | . | . | /
Nc1c(C(O)(C(F)(F)F)C(F)(F)F)cc(C(O)(C(F)(F)F)C(F)(F)F)c2ccccc12 | . | . | . | . | 94.5 | 100.2 | .
CCCNC(=O)OCCC12CC3CC(CC(C3)C1)C2 | . | . | / | . | . | 97.1 | .
